Screening data as filed in PubChem BioAssay.
Hits are enriched below; roughly 5.9% of the tested compounds scored in any of these assays.
Pf Dd2 growth: P. falciparum Dd2 growth inhibition; SYBR Green, 72 h; hits give low values; activity change, % at 10 µM; 94,000 tested, 2.3% active; AID 1159554; in the data active = activity change below about -80%; inconclusive = no clear call, values can overlap the other calls
KDM4C inh: KDM4C (human) demethylase inhibition; Q9H3R0; GST-KDM4C 2-372, H3K9me3 peptide, LANCE TR-FRET; inhibition, % at 12.5 µM; 96,000 tested, 0.15% active; AID 720574;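 active = mean replicate inhibition above about 25%, with at least 55% of replicates also reaching it, limit read from the data, passing the limit was not always enough; inconclusive = only one of those two conditions met; inactive = neither condition met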
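reagent = H3K9me3 peptide substrate, Fe(II), 2-oxoglutarate | system = GST-tagged GASC-1 (JMJD2C) catalytic fragment, aa 2-372 | amount = enzyme final amount 10 nM | read-out = Fall in 671/618 emission ratio as inhibition | medium = HEPES buffer, pH 7.5, plus ascorbate | schedule = 30 min reaction, 60 min detection, RT | measured by = LANCE TR-FRET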
T cruzi growth-1: inhibitors of T. cruzi proliferation | AID 624255 | 77,000 tested, 5.9% active | T. cruzi beta-gal in NIH3T3, GalScreen luminescence, 90 h | inhibition, % at 8.34 µM;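 active = mean inhibition above about 93%, with at least 55% of replicates each passing it, limit read from the data, passing the limit was not always enough; inconclusive = only one of those two conditions holds; inactive = neither condition holds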
IDH1 R132H inh: blocks human IDH1 R132H reductase activity; inhibition, % at 10 µM; 70,000 tested, 0.18% active; diaphorase/resazurin fluorescence, 60 min; O75874; in the data active = inhibition above about 34%; inconclusive = no clear call, values can overlap the other calls; inactive = below about 11%;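 note: 0% = DMSO and 100% = no enzyme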
Target sequence (O75874 whole entry R132H): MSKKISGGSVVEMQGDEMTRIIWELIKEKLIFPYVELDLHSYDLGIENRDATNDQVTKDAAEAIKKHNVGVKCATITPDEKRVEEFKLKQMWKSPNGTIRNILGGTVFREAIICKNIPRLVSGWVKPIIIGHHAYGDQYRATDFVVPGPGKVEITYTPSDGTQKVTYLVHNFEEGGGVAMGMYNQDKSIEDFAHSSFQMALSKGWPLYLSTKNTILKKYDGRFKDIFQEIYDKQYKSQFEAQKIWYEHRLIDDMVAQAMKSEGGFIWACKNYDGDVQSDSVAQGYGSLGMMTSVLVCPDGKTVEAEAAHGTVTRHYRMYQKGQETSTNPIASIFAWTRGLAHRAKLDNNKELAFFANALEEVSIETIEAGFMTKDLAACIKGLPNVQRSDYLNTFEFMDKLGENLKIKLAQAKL
T cruzi growth-2: inhibitors of T. cruzi proliferation. shares compounds with T cruzi growth-1. T. cruzi beta-gal in NIH3T3, GalScreen luminescence, 90 h. inhibition, % at 8.35 µM. 5,600 tested, 72% active;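 active = mean replicate inhibition above about 95% and at least 55% of replicates individually reaching it, limit read from the data; inconclusive = only one of the two criteria is met; inactive = neither criterion is met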
T cruzi growth-3: Trypanosoma cruzi proliferation inhibition | shares compounds with T cruzi growth-1 | T. cruzi beta-gal in NIH3T3, GalScreen luminescence, 90 h | inhibition, % at 2.09 µM | 5,600 tested, 21% active | AID 651740;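 active = mean inhibition above about 95%, with at least 55% of replicates also reaching it, limit read from the data; inconclusive = meets just one of the two conditions; inactive = meets neither condition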;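 note: plate controls were neutral control median for no effect and positive control median for full effect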
3T3 cytotox: kills mouse NIH/3T3 fibroblasts | shares compounds with T cruzi growth-1 | NIH/3T3 viability, CellTiter-Glo ATP luminescence, 90 h | cytotoxicity (signal decrease), % at 8.35 µM | 5,600 tested, 14% active | AID 651742;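 active = mean signal decrease across replicates above about 35% based on untreated-well scatter, with enough replicates individually passing, limit read from the data; inconclusive = no rule stated though some were filed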;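 note: 0% = median of neutral control wells and 100% = median of positive control wells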
3T3 cytotox 2: NIH/3T3 (mouse) viability loss | 5,600 tested, 56% active | AID 651744 | shares compounds with T cruzi growth-1 | NIH/3T3 viability, CellTiter-Glo ATP luminescence, 90 h | inhibition, % at 24.9 µM;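 active = mean loss of cell viability signal at or above a set limit, and enough replicates individually reaching it; inconclusive = meets only the mean limit or only the replicate share; inactive = meets neither condition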;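 note: 0% = median of neutral control wells and 100% = median of positive control wells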
* = called active by the depositor; u = inconclusive; x = no result given; ! = repeats disagree.

SMILES	Pf Dd2 growth	KDM4C inh	T cruzi growth-1	IDH1 R132H inh	T cruzi growth-2	T cruzi growth-3	3T3 cytotox	3T3 cytotox 2
C[C@H]1CCCCO[C@H](CN(C)Cc2ccc(C(F)(F)F)cc2)[C@@H](C)CN([C@@H](C)CO)C(=O)c2cc(NS(=O)(=O)c3cccs3)ccc2O1	-22.1	2.1	113.2*	x	97.8*	107.2*	-13.5	103.2*
CC(C)CC#Cc1ccc2c(c1)O[C@H](CN(C)C(=O)C1CCC1)[C@H](C)CN([C@@H](C)CO)S2(=O)=O	-44.5	-0.3	95.0	x	x	x	x	x
COc1ccccc1OCC(=O)Nc1ccc(C)cc1[N+](=O)[O-]	x	x	x	-0.3	x	x	x	x
COc1ccc(S(=O)(=O)NCCc2ccc(OC)c(OC)c2)cc1C	x	x	x	-0.1	x	x	x	x
Cc1ccc(S(=O)(=O)N(C)C[C@H]2Oc3ccc(NC(=O)c4ccncc4)cc3C(=O)N([C@H](C)CO)C[C@H]2C)cc1	23.2	0.7	-16.6	-3.0	x	x	x	x
Cc1cccc(C)c1N(CC(=O)NC1CCCCC1)S(C)(=O)=O	x	x	x	0.1	x	x	x	x
COc1cccc(CNC(=O)[C@H]2[C@H](CO)[C@H]3Cn4c(cccc4=O)[C@@H]2N3C(=O)C2CCCCC2)c1	x	-1.5	157.3*	x	77.3	12.3	-24.8	-15.8
C[C@H]1CN([C@@H](C)CO)S(=O)(=O)c2ccc(C#Cc3ccccc3F)cc2O[C@H]1CN(C)C(=O)Cc1ccccc1	-26.1	-1.3	125.3*	0.3	109.1*	65.5	25.5	103.1*
C[C@H](CO)N1C[C@H](C)[C@H](CN(C)C(=O)C2CCCCC2)OCCCC[C@H](C)Oc2ccc(NC(=O)c3ccncc3)cc2C1=O	53.5	0.0	18.2	3.8	x	x	x	x
COc1ccc(-c2ccc([C@H]3[C@@H](CO)N4CCCCN(CC5CCOCC5)C[C@@H]34)cc2)cc1	0.2	-0.5	98.8*	x	u	26.6	u	77.9*
O=C(C1CCC1)N1CCCCN2[C@H](CO)[C@@H](c3ccc(-c4ccncc4)cc3)[C@H]2C1	26.5	14.9	98.0*	x	100.0*	16.0	-7.5	5.1
O=C(C[C@@H]1CC[C@H]2[C@@H](COC[C@@H](O)CN2S(=O)(=O)c2cccc(Cl)c2)O1)Nc1ccc(-c2ccccc2)cc1	-3.3	-0.3	110.0*	x	100.9*	52.8	8.2	103.3*
C=C1C(=O)O[C@@H]2C3=C(C)CC[C@]34O[C@@H](C[C@@H]4C)[C@H]12	x	x	x	0.6	x	x	x	x
Cc1cccc(-c2nc3cc(NC(=O)COc4ccc([N+](=O)[O-])cc4)ccc3o2)c1	x	x	x	0.1	x	x	x	x
C[C@@H]1CN([C@@H](C)CO)C(=O)c2cccc(NC(=O)C3CCOCC3)c2O[C@@H]1CN(C)C(=O)Nc1cccc2ccccc12	-7.3	-1.0	100.1*	-1.8	-18.6	14.9	4.6	14.7
O=C(CCCCCCC(=O)Nc1ccccc1O)N/N=C/c1cc(O)ccc1Br	x	x	x	-0.4	x	x	x	x
C[C@H]1CN([C@@H](C)CO)C(=O)c2cc(C3=CCCCC3)cnc2O[C@@H]1CN(C)C(=O)c1cccc(F)c1	-45.5	0.4	105.4*	-3.4	107.7*	21.9	-7.2	52.5*
O=S(=O)(Cc1ccccc1)N1CCCCN2[C@H](CO)[C@H](c3ccc(C#Cc4ccccc4)cc3)[C@@H]2C1	-75.6	-2.8	106.2*	x	103.5*	107.9*	18.2	65.9*
CC(C)CC#Cc1ccc2c(c1)O[C@H](CN(C)Cc1cncnc1)[C@@H](C)CN([C@@H](C)CO)S2(=O)=O	-31.3	0.6	110.7*	-0.9	100.9*	100.7*	u	97.7*
Cc1cccc(S(=O)(=O)N2CC[C@@H]3[C@@H](CO)Nc4ccc(-c5ccccc5F)cc4[C@@H]32)c1	17.4	-1.1	1.4	x	x	x	x	x
Cc1ccc(S(=O)(=O)N(C)C[C@H]2OCCCC[C@@H](C)Oc3ccc(NC(=O)NC4CCCCC4)cc3C(=O)N([C@H](C)CO)C[C@H]2C)cc1	-78.7	-1.2	98.7*	x	104.9*	u	-33.7	13.8
